Screening data: PubChem BioAssay, The Scripps Research Institute Molecular Screening Center
The list is not random: actives were taken first. Their share in the collection is about 4.5%.
CHO parental Ca: counter-screen: ATP calcium response change in parental CHO cells | parental CHO-K1, ATP-induced calcium, Fluo-8 fluorescence | 330,000 tested, 0.63% active | inhibition, % at 5.6 µM;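 active = inhibition above that plate's mean sample inhibition plus 3 SD, cut at about 26% in these data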;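 note: 0% = ATP-challenged DMSO wells and 100% = DMSO wells without ATP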
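Material – parental CHO cells · Reagent – ATP stimulus · Compound – single nominal dose of 5.6 µM per compound · Detection – Fluo-8 fluorescence · Read-out basis – percent inhibition of calcium signal · Controls – ATP-challenged DMSO wells low, unchallenged DMSO wells high · Repeats – no replicates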
GPR7 antagonist: antagonists of human GPR7 (neuropeptides B/W receptor 1); P48145; GPR7-expressing cells, fluorescence antagonist assay; inhibition, % at 4.4 µM; 290,000 tested, 1.1% active; AID 1861; in the data active = inhibition above about 16%, passing the limit was not always enough;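 note: cells stimulated with the agonist NPW; 0% = agonist with vehicle and 100% = vehicle without agonist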
TAAR1 antag: antagonists of human TAAR1; CHO RD-HGA16 TAAR1, Fluo-8 calcium fluorescence, antagonist; inhibition, % at 3 µM; 360,000 tested, 1.5% active;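 active = inhibition above a per-plate cutoff, the mean inhibition of test compounds on that plate plus 3 SD, cut at about 49% in these data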;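 note: 0% = DMSO plus EC80 beta-PEA response and 100% = DMSO alone without agonist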
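Assay system: RD-HGA16 CHO cells with stable hTAAR1 and Gα16 / Reagent: EC80 β-phenethylamine stimulus / Doses: 3 µM, single point / Timing: dye loading 75 min at 37 °C, then 30 min room temperature / Measured by: Fluo-8 intracellular calcium dye fluorescence, real-time kinetic reads / Controls: vehicle wells and EC80 agonist wells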
OX1R antag-1: blocks the human orexin 1 receptor; O43613; CHO/OX1R cells, Fluo-8 calcium fluorescence, orexin A; inhibition, % at 5 µM; 330,000 tested, 0.43% active; AID 434989;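 active = inhibition above its plate's threshold, mean inhibition of all tested compounds on the plate plus 3 SD, cut at about 37% in these data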;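 note: 0% = orexin A challenge wells and 100% = SB-334867-A antagonist wells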
Target sequence (O43613 whole entry, looked up): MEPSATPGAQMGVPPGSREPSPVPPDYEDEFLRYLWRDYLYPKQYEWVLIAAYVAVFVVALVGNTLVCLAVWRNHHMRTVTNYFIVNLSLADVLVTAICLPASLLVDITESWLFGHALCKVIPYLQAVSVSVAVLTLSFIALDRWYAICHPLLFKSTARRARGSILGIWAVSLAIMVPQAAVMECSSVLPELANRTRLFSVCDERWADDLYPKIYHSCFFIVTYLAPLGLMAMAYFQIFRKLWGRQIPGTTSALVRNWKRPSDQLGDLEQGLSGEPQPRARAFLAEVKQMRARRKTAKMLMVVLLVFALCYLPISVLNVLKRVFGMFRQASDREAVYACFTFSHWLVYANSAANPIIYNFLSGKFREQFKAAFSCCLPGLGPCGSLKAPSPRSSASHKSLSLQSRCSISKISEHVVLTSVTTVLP
OX1R antag-2: OX1R (human) antagonism | O43613 | OX1R-expressing cells, FRET antagonist read-out | 330,000 tested, 1.8% active | AID 485270 | inhibition, % at 6.6 µM; in the data active = inhibition mostly above about 38%, no sharp cut-off; inactive = mostly below about 40%;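 note: 0% = agonist challenge alone and 100% = reference antagonist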
TAAR1 agonist: human TAAR1 agonism; Q96RJ0; CHO RD-HGA16 TAAR1, Fluo-8 calcium fluorescence; vehicle wells 0%, saturating PEA agonist 100%; activation, % at 3 µM; 360,000 tested, 0.99% active; AID 624467;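 active = activation above the mean activation of all test compounds in the run plus 3 SD, cut at about 38% in these data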
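test system = CHO RD-HGA16 cells carrying human TAAR1 plus Gα16 | schedule = 17-24 h seeding, 75 min 37 °C dye, 30 min RT | compound dosing = 3 µM single concentration | control set = DMSO and PEA EC100 | replicates = n 1 | signal = Fluo-8 fluorescence, 5 s baseline then 140 s kinetic read | measure = percent activation vs PEA EC100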
* hit, by the source's call; nt = no result given.

SMILES	CHO parental Ca	GPR7 antagonist	TAAR1 antag	OX1R antag-1	OX1R antag-2	TAAR1 agonist
COC(=O)c1ccc(/C=N/NC(=O)c2ccc3nc[nH]c3c2)cc1	-8	5	41	-10	12	4
O=C1C=C(Nc2ccc(F)cc2)c2ccccc2C1=O	-3	nt	-1	-9	50*	4
C[n+]1ccccc1/C=C/c1ccc([N+](=O)[O-])cc1	1	-12	5	-6	36*	-1
COc1cc(C(=O)NNC(=O)c2ccc3c(c2)OCCO3)cc(OC)c1OC	-3	nt	-6	-9	-2	4
COC(=O)c1ccccc1OC(=O)c1cc2ccccc2oc1=O	-7	10	-16	-29	31*	0
CN1CCCCC(NC(=O)c2ccc(F)cc2)C1=O (stereo not drawn)	nt	nt	-3	nt	nt	1
CC1C=CCC2C(=O)N(c3ccc(OC(=O)c4ccco4)cc3)C(=O)C12 (stereo not drawn)	-4	19*	-15	-10	19	1
CC(NCC(O)COc1ccc2ccccc2c1)c1ccccc1 (stereo not drawn)	9	31	32	-24	-9	31
CCOc1ccc(NC(=O)CN(C)C(=O)c2cc(-c3ccc(OC)cc3)nc3ccccc23)cc1OCC	-11	nt	56*	-14	48	11
CCOC(=O)N1CCN(C(=O)c2cc(Cl)c(Cl)cc2C(=O)O)CC1	0	-16	nt	-1	12	nt
CCOc1ccccc1NS(=O)(=O)c1cccc2nsnc12	-8	3	-5	0	10	9
Cc1cc(N)n2ncc(-c3cccc(Br)c3)c2n1	-5	-21	-9	23	43*	2
Cn1nc(C(C)(C)C)cc1C(=O)NCc1ccc2c(c1)OCO2	48*	13	-8	15	45	5
Oc1ccc(O)c(/C(=N/Nc2ccccc2)c2ccccc2)c1	-6	-6	nt	-5	-3	nt
CCOC(=O)c1cn(Cc2ccc(Br)cc2)nn1	-5	-2	-2	-14	5	0
N=c1oc2cc(O)ccc2cc1C(=O)Nc1ccccn1	3	-4	nt	5	84*	nt
Nc1nc2n(n1)C(c1ccc(F)cc1)CC(c1ccc(F)cc1)N2 (stereo not drawn)	-4	-4	-6	-9	8	6
Cc1cnc(C(=O)OC(C(=O)c2c[nH]c3ccccc23)c2ccccc2)cn1 (stereo not drawn)	-3	nt	8	1	9	11
O=C(O)c1c2c(nc3ccccc13)/C(=C/c1ccc(OC(F)F)cc1)CCC2	7	5	11	8	35	-2
COc1ccc(CNC(=O)c2sc(=O)n(Cc3ccccc3OC)c2C)cc1	nt	nt	13	nt	nt	30
O=[N+]([O-])c1cc(S(=O)(=O)C(F)(F)F)ccc1Sc1nc2ccccc2[nH]1	-14	-19	21	-4	59	13
CNC(=O)c1cc2cccc(OC)c2oc1=O	-5	-7	-3	-6	42	9
CCCCS(=O)(=O)NCC1CCN(C(=O)C(=O)c2cc3ccccc3o2)CC1	nt	nt	-9	nt	nt	-1
OCCOCCNc1ncnc2c1cnn2-c1ccc(Cl)cc1	16	1	-16	4	23	5
COCc1ccccc1C1=CC(=O)C[C@H](c2ccc(OC)cc2)C1	-18	nt	21	-4	8	0
SMILES	CHO parental Ca	GPR7 antagonist	TAAR1 antag	OX1R antag-1	OX1R antag-2	TAAR1 agonist
CC(Cc1cccs1)NC(=O)Nc1ccc(Cl)cc1 (stereo not drawn)	0	-5	16	0	25	11
CC(C)CN(C(=O)CSc1nnc(-c2ccco2)o1)c1c(N)n(Cc2ccccc2)c(=O)[nH]c1=O	-21	-8	-22	1	68*	3
O=C(NC(NC(=S)Nc1ccc(Cl)cc1Cl)C(Cl)(Cl)Cl)c1cccc([N+](=O)[O-])c1 (stereo not drawn)	41*	27	-10	42*	26	15
CC(C)c1onc(C(=O)NC2CCCCC2)c1[N+](=O)[O-]	-14	18*	14	-8	8	0
O=C(C1CCN(S(=O)(=O)c2cccc3cccnc23)CC1)N1CCN(c2ccc(Cl)cc2)CC1	-2	17*	15	-20	13	11
COc1cc(/C=C/C(=O)NC(=O)c2ccccc2O)ccc1OC(C)=O	-13	-13	14	4	66*	1
COc1cc(C(=O)N/C(=C\c2cn(C)c3ccccc23)C(=O)NCCCN2CCOCC2)cc(OC)c1OC	-9	-13	-17	-6	19	1
COC(=O)c1cc2c(c3c4cc(OC)ccc4n(S(=O)(=O)c4ccc(F)cc4)c13)C(=O)N(Cc1ccccc1)C2	nt	nt	-40	nt	nt	0
COc1ccc2[nH]c(=O)c(CN(Cc3cccs3)S(=O)(=O)c3cccc4nsnc34)cc2c1	-14	-10	53*	-23	13	21
COc1ccc(-c2nc(NC(=O)c3[nH]c(C)c(C(C)=O)c3C)sc2C)cc1	-8	-7	88*	-20	19	46*
O=C(O)c1ccc(-n2c(/C=C/c3ccccc3)nc3ccccc3c2=O)cc1	8	-21	35	3	37*	5
COc1ccccc1C(=O)N1CCC2CCN(C(=O)OC(C)(C)C)C2C1 (stereo not drawn)	nt	nt	-20	nt	nt	1
Cn1c(N)c(C(=O)COC(=O)C2(c3ccc(F)cc3)CCCC2)c(=O)n(C)c1=O	-4	-4	65*	-10	15	25
COc1ccc(NS(=O)(=O)c2cc(N/C(=N\S(=O)(=O)c3ccccc3)c3ccc(F)cc3)ccc2Cl)cc1	-5	34*	12	6	7	15
C/C=C(/C)C(=O)OC1c2c(ccc3ccc(=O)oc23)OC(C)(C)C1OC(C)=O (stereo not drawn)	14	1	48	8	22	46*
COc1ccc(OC)c(-c2nc(C(=O)NCC3CCCO3)cc3c2[nH]c2ccccc23)c1 (stereo not drawn)	-18	-2	39	-37	20	1
O=c1cc(-c2ccc(O)cc2)oc2c1ccc1ccccc12	-3	nt	13	-5	44*	7
CCOC(=O)c1nncc(-c2ccccc2)n1	-3	nt	-6	14	28	3
CCc1ccc(N/C(SCc2ccccc2C)=C(/C#N)C(=O)NCc2ccco2)cc1	7	-16	51*	-4	29	1
Clc1ccc(-c2cn3c(n2)-c2ccccc2C3)cc1Cl	-21	-3	2	-9	51*	-3
O=C(CNC(=O)N1CC(=O)Nc2ccccc21)NCCc1c[nH]c2ccccc12	-11	-9	1	-11	11	1
O=C1C2C3C=CC(C3)C2C(=O)N1c1ccncc1 (stereo not drawn)	-12	-15	11	-8	19	3
COc1cccc(OCCn2cc(C(C)=O)c3ccccc32)c1	32*	21	21	1	20	12
CCN(CC)C(=O)c1[nH]cnc1C(=O)Nc1ccccc1F	nt	nt	-4	nt	nt	2
